Data reported in ChEMBL document CHEMBL3526127, “Absorption, elimination, and metabolism of CS-1036, a novel α-amylase inhibitor in rats and monkeys, and the relationship between gastrointestinal distribution and suppression of glucose absorption” (Drug Metab Dispos, 2013).
One block for each molecule: values may come before it.

How the values were obtained:
[1] = Drug excretion in cynomolgus monkey urine at 3 mg/kg, iv administered as single dose after 0 to 336 hrs by scintillation counting method; format: ADME, organism-based, Macaca fascicularis; design: dose 3 mg/kg, route intravenous; conditions: in vivo
[2] = Drug excretion in F344 rat urine at 1 mg/kg, iv administered as single dose after 0 to 48 hrs by scintillation counting method; format: ADME, organism-based; design: dose 1 mg/kg, route intravenous; conditions: in vivo
Summary of the method: (§1)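 Fasted F344 rats (152–156 g iv via tail vein; 154–159 g oral; n = 4) received [14C]-labelled drug at 1 mg/kg (41.9 µCi/kg). Animals were kept in metabolic cages; urine and feces were collected to 168 h, and expired CO2 was trapped in 2-aminoethanol/2-methoxyethanol (1:1) to 48 h. Samples were counted by liquid scintillation (feces homogenized). Results are % of dose, mean ± S.D.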

[3] = Drug excretion in F344 rat feces at 1 mg/kg, po administered as single dose after 24 hrs by scintillation counting method; format: ADME, organism-based; design: dose 1 mg/kg, route oral; conditions: in vivo
Summary of the method: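 [14C]-labelled drug (1 mg/kg, 42.2 µCi/kg) was given orally to fasted F344 rats (164–168 g, n = 3). Urine and feces were collected to 24 h; feces were homogenized in 9 volumes of water, combusted and counted. Parent fraction came from the excreted radioactivity times the radio-HPLC (HILIC) peak-area ratio; mean ± S.D.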

[4] = Drug excretion in F344 rat expired air at 1 mg/kg, po administered as single dose after 0 to 48 hrs by scintillation counting method; format: ADME, organism-based; design: dose 1 mg/kg, route oral; conditions: in vivo; summary of the method: as §1
[5] = Drug excretion in cynomolgus monkey feces at 3 mg/kg, po administered as single dose after 0 to 48 hrs by scintillation counting method; format: ADME, organism-based, Macaca fascicularis; design: dose 3 mg/kg, route oral; conditions: in vivo
Summary of the method: (§2)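 Fasted cynomolgus monkeys (n = 4) received [14C]-labelled drug at 3 mg/kg, iv via saphenous vein (191 µCi/kg) or orally by stomach catheter (156.5 µCi/kg). Urine, feces and water cage-wash were collected to 336 h. Samples were counted by liquid scintillation; feces were homogenized in 4-fold water. Results are % of dose, mean ± S.D.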

[6] = Drug metabolism in human liver S9 fractions at 0.42 uCi/ml assessed as metabolite formation in presence of NADPH after 1 hr at 37 degC by LC-MS/MS method; format: ADME, subcellular, Liver S9 fraction; conditions: s9, 1 h
[7] = Drug excretion in F344 rat feces at 1 mg/kg, po administered as single dose after 0 to 168 hrs by scintillation counting method; format: ADME, organism-based; design: dose 1 mg/kg, route oral; conditions: in vivo; summary of the method: as §1
[8] = Drug excretion in F344 rat expired air at 1 mg/kg, iv administered as single dose after 0 to 48 hrs by scintillation counting method; format: ADME, organism-based; design: dose 1 mg/kg, route intravenous; conditions: in vivo; summary of the method: as §1
Cynomolgus monkey = assay: Drug excretion in cynomolgus monkey assessed as drug level found during cage washing at 3 mg/kg, po administered as single dose after 0 to 336 hrs by scintillation counting method; format: ADME, organism-based, Macaca fascicularis; design: dose 3 mg/kg, route oral; conditions: in vivo; summary of the method: as §2
Plasma = assay: Drug metabolism in po dosed F344 rat plasma by LC-MS/MS method; format: ADME, organism-based; conditions: in vivo
[9] = Drug excretion in cynomolgus monkey urine at 3 mg/kg, po administered as single dose after 0 to 48 hrs by scintillation counting method; format: ADME, organism-based, Macaca fascicularis; design: dose 3 mg/kg, route oral; conditions: in vivo
[10] = AUClast in F344 rat at 0.3 mg/kg, iv administered as single dose by LC-MS/MS method; format: ADME, organism-based; design: time 0 - last, dose 0.3 mg/kg, route intravenous; conditions: plasma
Summary of the method: (§3)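 Fasted male F344 rats (146–185 g) or male cynomolgus monkeys (3.48–4.29 kg), n = 4 per dose, given single iv or oral dose of 0.3, 1.0, 3.0 or 10.0 mg/kg; monkeys dosed with 2-week washouts. Blood sampled to 48 h; plasma stored frozen. LC-MS/MS with deuterated internal standard. Noncompartmental analysis: AUClast by trapezoidal rule; AUC0–inf = AUClast + Ctz/terminal rate constant; mean ± S.D.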

[11] = Tmax in cynomolgus monkey at 10 mg/kg, po administered as single dose by LC-MS/MS method; format: ADME, organism-based, Macaca fascicularis; design: dose 10 mg/kg, route oral; conditions: in vivo
Summary of the method: (§4)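 Male F344 rats (146–185 g) and male cynomolgus monkeys (3.48–4.29 kg), n = 4 each, fasted overnight, received single iv or oral doses of 0.3, 1.0, 3.0 or 10.0 mg/kg. Monkeys had 2-week washouts between doses. Plasma was sampled to 48 h and assayed by LC-MS/MS with deuterated internal standard. Noncompartmental analysis: tmax observed; t1/2 by regression on ≥3 terminal log points; Vss = dose·AUMC/(AUC0–inf)²; Foral = oral/iv AUC0–inf at the same dose.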

[12] = Volume of distribution at steady state in F344 rat at 0.3 mg/kg, iv administered as single dose by LC-MS/MS method; format: ADME, organism-based; design: dose 0.3 mg/kg, route intravenous; conditions: in vivo, read-out: Vdss; summary of the method: as §4
[13] = Tmax in F344 rat at 0.3 mg/kg, po administered as single dose by LC-MS/MS method; format: ADME, organism-based; design: dose 0.3 mg/kg, route oral; conditions: in vivo; summary of the method: as §4
[14] = Tmax in cynomolgus monkey at 0.3 mg/kg, po administered as single dose by LC-MS/MS method; format: ADME, organism-based, Macaca fascicularis; design: dose 0.3 mg/kg, route oral; conditions: in vivo; summary of the method: as §4
[15] = Cmax in F344 rat at 1 mg/kg, po administered as single dose by LC-MS/MS method; format: ADME, organism-based; design: dose 1 mg/kg, route oral; conditions: in vivo
Summary of the method: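 Fasted male F344 rats (146–185 g) and cynomolgus monkeys (3.48–4.29 kg), n = 4 each, received a single oral dose; monkeys had 2-week washouts. Plasma sampled up to 48 h, stored at […], assayed by LC-MS/MS with a deuterated internal standard. Cmax taken from observed data by noncompartmental analysis; mean ± S.D. (n = 3 or 4).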

[16] = Half life in F344 rat at 3 mg/kg, iv administered as single dose by LC-MS/MS method; format: ADME, organism-based; design: dose 3 mg/kg, route intravenous; conditions: in vivo; summary of the method: as §4
[17] = AUC (0 to infinity) in cynomolgus monkey at 10 mg/kg, iv administered as single dose by LC-MS/MS method; format: ADME, organism-based, Macaca fascicularis; design: dose 10 mg/kg, route intravenous, time infinity; conditions: plasma; summary of the method: as §3
[18] = Tmax in F344 rat at 10 mg/kg, po administered as single dose by LC-MS/MS method; format: ADME, organism-based; design: dose 10 mg/kg, route oral; conditions: in vivo; summary of the method: as §4
[19] = AUC (0 to infinity) in F344 rat at 10 mg/kg, po administered as single dose by LC-MS/MS method; format: ADME, organism-based; design: time infinity, dose 10 mg/kg, route oral; conditions: plasma; summary of the method: as §3
[20] = Half life in cynomolgus monkey at 1 mg/kg, iv administered as single dose by LC-MS/MS method; format: ADME, organism-based, Macaca fascicularis; design: dose 1 mg/kg, route intravenous; conditions: in vivo; summary of the method: as §4
[21] = Oral bioavailability in F344 rat at 3 mg/kg administered as single dose by LC-MS/MS method; format: ADME, organism-based; conditions: in vivo; summary of the method: as §4
[22] = Oral bioavailability in F344 rat at 0.3 mg/kg administered as single dose by LC-MS/MS method; format: ADME, organism-based; conditions: in vivo; summary of the method: as §4
[23] = Half life in cynomolgus monkey at 3 mg/kg, iv administered as single dose by LC-MS/MS method; format: ADME, organism-based, Macaca fascicularis; design: dose 3 mg/kg, route intravenous; conditions: in vivo; summary of the method: as §4
[24] = AUC (0 to infinity) in F344 rat at 3 mg/kg, po administered as single dose by LC-MS/MS method; format: ADME, organism-based; design: time infinity, dose 3 mg/kg, route oral; conditions: plasma; summary of the method: as §3
[25] = Oral bioavailability in cynomolgus monkey at 10 mg/kg administered as single dose by LC-MS/MS method; format: ADME, organism-based, Macaca fascicularis; conditions: in vivo; summary of the method: as §4
[26] = AUC (0 to infinity) in cynomolgus monkey at 3 mg/kg, po administered as single dose by LC-MS/MS method; format: ADME, organism-based, Macaca fascicularis; design: dose 3 mg/kg, route oral, time infinity; conditions: plasma; summary of the method: as §3
[27] = Half life in F344 rat at 1 mg/kg, iv administered as single dose by LC-MS/MS method; format: ADME, organism-based; design: dose 1 mg/kg, route intravenous; conditions: in vivo
Summary of the method: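 Fasted male F344 rats (146–185 g, n = 4 per dose) received single i.v. CS-1036. Plasma was sampled up to 48 h and analysed by LC-MS/MS. t1/2 came from noncompartmental regression of three or more log-transformed terminal-phase points. Mean ± S.D.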

Drug excretion [1]: 81.13%
Drug excretion [2]: 70.49%
Drug excretion [3]: 70.3%
Drug excretion [4]: 2.34%
Drug excretion [5]: 78.5%
Drug metabolism [6]: metabolite_not_detected
Drug excretion [7]: 80.28%
Drug excretion [8]: 0.82%
Drug excretion (Cynomolgus monkey): 1.35%
Drug metabolism (Plasma): metabolite_not_detected
Drug excretion [9]: 4.54%
Structure (SMILES): C[C@H]1O[C@@H](O[C@H]2[C@H](O)[C@@H](O)[C@@H](O[14C@H]3[14C@H](O)[14CH2]N[14C@@H]3[14CH2]O)O[C@@H]2CO)[C@H](O)[C@@H](O)[C@@H]1O

AUC(0-t) [10]: 1860 ng·h/mL
Tmax [11]: 1.75 h
Vd [12]: 0.218 L/kg
Tmax [13]: 0.5 h
Tmax [14]: 1.75 h
Cmax [15]: 45.5 ng/mL
half-life [16]: 23.6 h
AUC(0-inf) [17]: 74500 ng·h/mL
Tmax [18]: 0.438 h
AUC(0-inf) [19]: 1080 ng·h/mL
half-life [20]: 21.4 h
bioavailability [21]: 1.73%
bioavailability [22]: 2.44%
half-life [23]: 25.1 h
AUC(0-inf) [24]: 325 ng·h/mL
bioavailability [25]: 1.2%
AUC(0-inf) [26]: 191 ng·h/mL
half-life [27]: 18.4 h
Structure (SMILES): C[C@H]1O[C@@H](O[C@H]2[C@H](O)[C@@H](O)[C@@H](O[C@H]3[C@H](O)CN[C@@H]3CO)O[C@@H]2CO)[C@H](O)[C@@H](O)[C@@H]1O
